# Data taken from ChEMBL document CHEMBL2163303, “The development of first Staphylococcus aureus SplB protease inhibitors: phosphonic analogues of glutamine” (Bioorg Med Chem Lett, 2012).
# The source made the active and inactive calls. The rule behind the calls is not given here.
# Experiments:
# [1] = Ratio of rate of irreversible step k2 to Ki for subtilisin using fluorogenic Suc-Ala-Ala-Pro-Phe-AMC as substrate by spectrofluorometry
# Outline: (§1)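 Run in 0.1 M HEPES, 0.5 M NaCl, 0.03% Triton X-100, pH 7.5, 37 °C, with chymotrypsin at 3 nM or subtilisin at 5 nM. Enzyme added to Suc-Ala-Ala-Pro-Phe-AMC plus excess inhibitor, read at Ex 350/Em 460 nm. k_obs taken from progress curves; k2/Ki derived via a Km-corrected irreversible-inhibition model.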
# [2] = Ratio of rate of irreversible step k2 to Ki for chymotrypsin using fluorogenic Suc-Ala-Ala-Pro-Phe-AMC as substrate by spectrofluorometry; outline: as §1
# [3] = Inhibition of chymotrypsin using fluorogenic Suc-Ala-Ala-Pro-Phe-AMC as substrate by spectrofluorometry; outline: as §1
# [4] = target: T1, Serine protease SplB (Staphylococcus aureus) (UniProt Q53781); test: Ratio of rate of irreversible step k2 to Ki for Staphylococcus aureus SplB using fluorogenic […] as substrate up to 200 uM by spectrofluorometry
# T1 sequence (whole entry): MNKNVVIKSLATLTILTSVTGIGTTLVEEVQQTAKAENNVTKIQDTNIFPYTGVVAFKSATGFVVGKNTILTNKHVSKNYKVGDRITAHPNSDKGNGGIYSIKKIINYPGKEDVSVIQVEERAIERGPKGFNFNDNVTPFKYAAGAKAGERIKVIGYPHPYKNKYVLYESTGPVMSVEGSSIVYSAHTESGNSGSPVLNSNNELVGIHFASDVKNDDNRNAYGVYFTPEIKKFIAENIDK
# Outline: (§2)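 Enzyme added to substrate plus excess inhibitor in 0.1 M Tris-HCl, 0.01% Triton X-100, pH 7.6, 37 °C; SplB at 100 nM. Ac-Trp-Glu-Leu-Gln-ACC read at Ex 355/Em 460 nm. Pseudo-first-order k_obs taken from progress curves; k2/Ki fitted using substrate Km.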
# Serine protease SplB = target: T2, Serine protease SplB (Staphylococcus aureus, UniProt Q53781); test: Inhibition of Staphylococcus aureus SplB using fluorogenic […] as substrate by spectrofluorometry; outline: as §2
# T2 sequence (Q53781 whole entry): T1 sequence (whole entry)
# [5] = Inhibition of subtilisin using fluorogenic Suc-Ala-Ala-Pro-Phe-AMC as substrate by spectrofluorometry; outline: as §1
# [6] = target: T1, Serine protease SplB (Staphylococcus aureus); test: Inhibition of Staphylococcus aureus SplB using fluorogenic […] as substrate up to 200 uM by spectrofluorometry; outline: as §2
smiles,measurement,setting,value
COc1ccc(OP(=O)(Oc2ccc(OC)cc2)C(CCC(N)=O)NC(=O)OCc2ccccc2)cc1 (racemic),Ratio,[1],33 M⁻¹ s⁻¹
same,Ratio,[2],< 10 M⁻¹ s⁻¹
same,Ki,[3],> 200 µM
same,Ratio,[4],< 10 M⁻¹ s⁻¹
same,Ki,Serine protease SplB,> 200 µM
same,Ki,[5],111 µM
same,inhibition,[6],inactive
CC(C)(C)c1ccc(OP(=O)(Oc2ccc(C(C)(C)C)cc2)C(CCC(N)=O)NC(=O)OCc2ccccc2)cc1 (racemic),Ratio,[1],< 10 M⁻¹ s⁻¹
same,Ratio,[2],< 10 M⁻¹ s⁻¹
same,Ki,[3],> 200 µM
same,Ratio,[4],< 10 M⁻¹ s⁻¹
same,Ki,Serine protease SplB,> 200 µM
same,Ki,[5],> 200 µM
same,inhibition,[6],inactive
NC(=O)CCC(NC(=O)OCc1ccccc1)P(=O)(Oc1ccccc1)Oc1ccccc1 (racemic),Ratio,[1],< 10 M⁻¹ s⁻¹
same,Ratio,[2],< 10 M⁻¹ s⁻¹
same,Ki,[3],> 200 µM
same,Ratio,[4],< 10 M⁻¹ s⁻¹
same,Ki,Serine protease SplB,> 200 µM
same,Ki,[5],> 200 µM
same,inhibition,[6],inactive
CCc1ccc(OP(=O)(Oc2ccc(CC)cc2)C(CCC(N)=O)NC(=O)C(CC(C)C)NC(=O)OCc2ccccc2)cc1 (mixture of isomers),Ratio,[1],< 10 M⁻¹ s⁻¹
same,Ratio,[2],< 10 M⁻¹ s⁻¹
same,Ki,[3],> 200 µM
same,Ratio,[4],< 10 M⁻¹ s⁻¹
same,Ki,Serine protease SplB,> 200 µM
same,Ki,[5],> 200 µM
same,inhibition,[6],inactive
CCc1ccc(OP(=O)(Oc2ccc(CC)cc2)C(CCC(N)=O)NC(=O)OCc2ccccc2)cc1 (racemic),Ratio,[1],< 10 M⁻¹ s⁻¹
same,Ratio,[2],< 10 M⁻¹ s⁻¹
same,Ki,[3],> 200 µM
same,Ratio,[4],< 10 M⁻¹ s⁻¹
same,Ki,Serine protease SplB,> 200 µM
same,Ki,[5],> 200 µM
same,inhibition,[6],inactive
CC(C)CC(NC(=O)OCc1ccccc1)C(=O)NC(CCC(N)=O)P(=O)(Oc1ccc(C(C)(C)C)cc1)Oc1ccc(C(C)(C)C)cc1 (racemic),Ratio,[1],< 10 M⁻¹ s⁻¹
same,Ratio,[2],< 10 M⁻¹ s⁻¹
same,Ki,[3],> 200 µM
same,Ratio,[4],< 10 M⁻¹ s⁻¹
same,Ki,Serine protease SplB,> 200 µM
same,Ki,[5],> 200 µM
same,inhibition,[6],inactive
COc1ccc(OP(=O)(Oc2ccc(OC)cc2)C(CCC(N)=O)NC(=O)C(CC(C)C)NC(=O)OCc2ccccc2)cc1 (mixture of isomers),Ratio,[1],57 M⁻¹ s⁻¹
same,Ratio,[2],< 10 M⁻¹ s⁻¹
same,Ki,[3],> 200 µM
same,Ratio,[4],< 10 M⁻¹ s⁻¹
same,Ki,Serine protease SplB,> 200 µM
same,Ki,[5],35 µM
same,inhibition,[6],inactive
CC(C)CC(NC(=O)OCc1ccccc1)C(=O)NC(CCC(N)=O)P(=O)(Oc1ccccc1)Oc1ccccc1 (mixture of isomers),Ratio,[1],< 10 M⁻¹ s⁻¹
same,Ratio,[2],< 10 M⁻¹ s⁻¹
same,Ki,[3],> 200 µM
same,Ratio,[4],< 10 M⁻¹ s⁻¹
same,Ki,Serine protease SplB,> 200 µM
same,Ki,[5],> 200 µM
same,inhibition,[6],inactive
